Screening data from PubChem.
A selection: hits, their analogues and other compounds. The true share with any hit is near 27%.
Cav32 inh: blocks human Cav3.2 T-type calcium channel | O95180 | Cav3.2-expressing cells, Fluo-4 calcium fluorescence FDSS; active compounds read low | B-score at 10 µM | 100,000 compounds, 4% hits | AID 449739;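 active = single-dose well whose peak fluorescence ratio is a statistical outlier from its plate by either plate-standardised score or position-corrected B-score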
CYP2C9 activ: CYP2C9 (human) activation; P11712; recombinant CYP2C9, luciferin-H conversion, luminescence; active compounds read high; factor 1 = untreated enzyme, 0 = blocked; activation factor at 5 µM; 96,000 compounds, 1.4% hits; AID 1024;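 active = activation factor of 2 or more for CYP2C9 at a 5 µM dose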;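 also: 0 = sulfaphenazole-blocked wells and 1 = vehicle-only wells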
Target sequence (P11712 whole entry, looked up): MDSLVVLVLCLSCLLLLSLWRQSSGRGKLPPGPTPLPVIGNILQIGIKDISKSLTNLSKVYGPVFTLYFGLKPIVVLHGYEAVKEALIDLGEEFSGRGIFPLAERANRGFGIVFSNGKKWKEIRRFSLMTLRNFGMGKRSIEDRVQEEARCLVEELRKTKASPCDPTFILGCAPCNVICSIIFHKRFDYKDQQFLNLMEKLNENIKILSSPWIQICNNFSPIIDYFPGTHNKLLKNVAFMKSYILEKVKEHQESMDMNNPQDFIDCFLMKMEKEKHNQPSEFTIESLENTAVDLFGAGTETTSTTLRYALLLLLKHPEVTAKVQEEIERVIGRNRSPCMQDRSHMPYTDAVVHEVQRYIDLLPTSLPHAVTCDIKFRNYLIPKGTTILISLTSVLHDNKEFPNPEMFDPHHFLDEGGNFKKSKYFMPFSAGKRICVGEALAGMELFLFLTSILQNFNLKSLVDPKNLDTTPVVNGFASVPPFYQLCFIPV
CYP2C19 inh: blocks human cytochrome P450 2C19 | P33261 | CYP2C19 Supersomes, luciferin-H EGE luminescence, 30 min | inhibition, % at 5 µM | 96,000 compounds, 21% hits | AID 778;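 active = CYP2C19 inhibition above a set limit at 5 µM in the primary screen, cut at about 50% in these data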;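 also: plate controls were negative control wells for no effect and 2.5 mM tranylcypromine positive control for full effect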
CYP2C19 activ: increases human CYP2C19 enzyme activity; P33261; AID 1025; 96,000 tested, under 10 active; activation factor at 5 µM; recombinant CYP2C19, luciferin-H EGE luminescence; active compounds read high; 0 = fully inhibited enzyme, 1 = untreated enzyme;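 active = activation factor of at least 2 at 5 µM in the primary screen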;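 also: 0 = wells with 2.5 mM tranylcypromine and 1 = vehicle-only wells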
CYP2C9 inh: blocks human cytochrome P450 2C9; inhibition, % at 5 µM; 96,000 compounds, 20% hits; CYP2C9 Supersomes, luciferin-H conversion, luminescence; AID 777;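 active = blocking of liver enzyme CYP2C9 beyond about 50% at 5 µM, limit read from the data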
HIV Rev-RRE inh: inhibitors of HIV-1 Rev-RRE RNA interaction. 97,000 compounds, 0.79% hits. Rev peptide-RRE RNA binding, FRET. P05866. inhibition, % at 8 µM. AID 704;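 active = inhibition above the screen-wide mean plus 3 SD, cut at about 35% in these data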;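 also: 0% = median DMSO wells and 100% = median Neomycin B control wells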
Target sequence (P05866 whole entry, looked up): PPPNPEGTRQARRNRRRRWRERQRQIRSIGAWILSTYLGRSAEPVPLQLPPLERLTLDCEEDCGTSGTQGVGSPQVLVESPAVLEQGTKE
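Probe or stimulus: fluorescein-Rev peptide as binding partner; assay system: Cy5-tagged RRE RNA duplex with fluorescein-tagged Rev peptide; timing: 5 min compound–RNA preincubation, then 15 min with peptide, 25 °C; medium: HEPES pH 7.5 buffer with KCl, MgCl2, NaCl and EDTA; signal: fluorescein-to-Cy5 FRET, 480 nm excitation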
* hit, by the source's call; . = no result shown.

SMILES	Cav32 inh	CYP2C9 activ	CYP2C19 inh	CYP2C19 activ	CYP2C9 inh	HIV Rev-RRE inh
Cc1cccc(/C(N)=N/OC(=O)N2c3ccccc3Sc3ccccc32)c1	-4.92*	0.5	27.4	0.7	54.4*	0.7
CS(=O)(=O)c1ccc(CNC(=O)C2(C(F)(F)F)CC(CCCO)CCCO2)cc1 (configuration not stated)	-0.092	.	.	.	.	.
Cc1ccc(C)c(NC(=O)CN(C)S(=O)(=O)c2ccccc2)c1	0.578	1.4	38.2	0.6	-37.8	3.5
CC(C)Cc1cc(C(=O)Nc2cc(Cl)ccc2Cl)no1	.	2.6*	-28.3	1.3	-162.0	3.4
Cc1cc(C)n(C(=O)c2cc3c(s2)CCCC3)n1	-0.0441	1	0.6	1	1.2	17.5
COCCNS(=O)(=O)c1cccc2cccnc12	-0.0565	1.6	9.2	0.9	-55.5	.
COc1ccc(CC(NC(C)=O)C(=O)N2CCN(C(=O)N(C(C)C)C(C)C)CC2)cc1 (configuration not stated)	-2.95	1.2	-18.6	1.2	-21.3	-3.5
O=C(NNC(=O)c1ccccc1O)c1ccc(Cl)cc1	0.855	0.7	-2.9	1	32.4	4.6
CCOc1ccc(S(=O)(=O)N(CC(=O)O)c2ccc(C)cc2)cc1	0.143	0.5	20.7	0.8	45.9	2.3
COC(=O)c1cc2oc(C)cc2n1CC(=O)Nc1ccc(OC)c(OC)c1OC	0.0535	0.4	59.3*	0.4	63.1*	2.4
OCCCn1c(C(CO)Nc2nc(-c3ccc(Cl)cc3)cs2)nc2ccccc21 (configuration not stated)	-0.65	.	.	.	.	.
CCN(CC)S(=O)(=O)c1ccc2c(c1)c(=O)c(C(=O)NCCOC)cn2C	.	0.7	0.7	1	31.4	5.3
CCOC(=O)c1[nH]c2ccc(Br)cc2c1NC(=O)CCN1CCC(C(=O)OCC)CC1	-0.0277	0.5	76.4*	0.2	49.4	2.4
CCCN1C(=O)SC(CC(=O)Nc2ccccc2)C1=O (configuration not stated)	-0.00329	0.5	88.8*	0.1	50.3*	5.6
CC#CCNCc1ccccc1	-0.0861	1.1	-16.9	1.2	-7.5	4.3
CCn1c(SCC(=O)NCc2ccc(F)cc2)nc2c(c1=O)SC(C)C2 (configuration not stated)	-1.11	0.4	6.3	0.9	62.6*	.
N#CC1=C(SCC(=O)Nc2nccs2)NC(=O)CC1c1ccccc1 (configuration not stated)	-0.8	0.1	58.5*	0.4	86.7*	4.5
O=C(c1nn2cccnc2c1Cl)N1CCN(c2ccccc2)CC1	0.657	.	.	.	.	-3.5
COc1cccc(C(=O)C2CN(c3ccccc3)CC2c2ccc(Cl)cc2)c1 (configuration not stated)	0.127	0.8	4.0	1	22.1	4.2
Cc1cc(C)c(C(=O)OCCNC(=O)c2cccnc2)cc1C	0.46	0.3	73.8*	0.3	70.7*	6.2
Cc1ccc(-c2cc(C(=O)Nc3cc(C)ccc3C)[nH]n2)c(O)c1	-0.0375	.	.	.	.	8.8
Nc1cc(=O)[nH]c(SCCNS(=O)(=O)c2ccccc2)n1	0.0303	1	-1.9	1	-2.8	8.6
CC(=O)C1=C(C)NC(SCC(=O)c2ccccc2)=C(C#N)C1c1ccco1 (configuration not stated)	0.857	0.1	98.8*	0	92.6*	9.8
COc1ccc(CCNC(=O)C2CCN(C(=O)N(C)C)CC2)cc1OC	-0.121	1.1	6.9	0.9	-12.5	5.7
COc1ccc(C2(C(=O)O)CCCC2)cc1	0.295	1.1	-11.3	1.1	-13.1	3.7
SMILES	Cav32 inh	CYP2C9 activ	CYP2C19 inh	CYP2C19 activ	CYP2C9 inh	HIV Rev-RRE inh
CCOC(=O)c1c(NC(=O)c2nn(CC)cc2Br)sc2c1CCCCC2	-0.459	0.2	44.3	0.6	81.6*	16.8
COc1ccc(C(CNC(=O)CCOc2ccccc2)N(C)C)cc1 (configuration not stated)	0.791	0.8	54.9*	0.5	15.4	-4.2
Cc1cc(C)cc(N(CC(=O)N2CCC(C)CC2)S(C)(=O)=O)c1	0.0223	2.2*	13.2	0.9	-123.3	-3.1
COc1ccccc1CN1C(=O)C2CC=CCC2C1=O (configuration not stated)	-0.0386	1.2	30.4	0.7	-17.4	7.2
CCOC(=O)c1cnc(SC)nc1Oc1cccc(NC(=O)c2ccc(C)cc2)c1	-3.39	0.6	3.1	1	39.5	10.4
Oc1ccc(Br)cc1/C=N/N1CCN(Cc2ccccc2)CC1	-1.4	1.1	2.2	1	-10.3	4.0
Cc1ccc(C(=O)CSc2nnc(-c3cccs3)n2C)o1	-0.539	0.9	50.6*	0.5	11.2	5.8
O=C(COn1nnc2ccccc21)NCC1CCCCC1	-0.572	0.9	55.2*	0.4	5.1	2.4
COC(=O)C1=C(N)N(c2ccccc2C(F)(F)F)C2=C(C(=O)CCC2)C1c1ccc2c(c1)OCO2 (configuration not stated)	0.369	0.9	8.3	0.9	10.0	-1.3
c1ccc(N2CC[N+]3(CCCC3)CC2)nc1	1.46	1.1	-14.6	1.1	-13.1	9.0
CN(C(=O)CSc1nnc(Cc2cccc3ccccc23)n1N)C1CCS(=O)(=O)C1 (configuration not stated)	0.792	2*	-15.7	1.2	-98.0	9.9
CCN(CC)C(=O)c1sc2nc(N3CCOCC3)c3c(c2c1N)CCCC3	-1.21	0.5	-2.1	1	51.9*	-3.4
CCn1c(SCC(=O)Nc2ccc(C)cc2)nnc1-c1ccc(O)cc1	-0.227	.	.	.	.	2.6
CCOC(=O)C1CCCN(C(=O)C(C)Oc2ccc(Cl)cc2Cl)C1 (configuration not stated)	-0.985	0.5	39.6	0.6	51.0*	-2.6
Cc1ccc(S(=O)(=O)N2CCN(C(=O)N(C)C)CC2)cc1C	1.07	1.7	55.6*	0.4	-68.4	-2.9
O=C1CC(c2ccncc2)c2cc3c(cc2N1)OCCO3 (configuration not stated)	0.518	0.4	60.6*	0.4	58.9*	4.9
C=CCNc1oc(/C=C/c2ccccc2)nc1C#N	-0.198	0.3	68.1*	0.3	73.6*	3.6
Cn1c(=O)cc(SCC(=O)NCC2CCCO2)c2ccc(Cl)cc21 (configuration not stated)	-1.66	.	.	.	.	2.5
CCOc1cc(/C=C2\C(=O)N(Cc3ccc(C)cc3)C(C)=C2C(=O)OC)ccc1O	1.13	0.2	39.7	0.6	82.8*	3.6
N#Cc1c(N2CCCCC2)nc(N2CCCCC2)c2c1CCN(Cc1ccccc1)C2	-2.08	0	67.8*	0.3	95.8*	22.1
Cc1ccc(N2C(=O)c3ccccc3C2O)nc1 (configuration not stated)	.	0.6	78.8*	0.2	40.0	.
CCCn1c(N)c(Sc2ccc(Cl)cc2)c(=O)n(CCC)c1=O	-0.916	0.4	89.8*	0.1	57.6*	7.7
CC(=O)CC1(O)C(=O)N(CN2CCN(c3ccccc3)CC2)c2ccccc21 (configuration not stated)	0.708	1.1	12.6	0.9	-5.7	4.5
